Calls of active or inactive are those of the source. The rule behind the calls is not given here.
Assays:
Plasmodium falciparum [1] = assay: Antimalarial activity against Plasmodium falciparum 3D7 infected in human erythrocytes after 48 hrs by SYBR Green-1 dye based assay; type: functional, organism-based; conditions: 3D7, 48 h
In short: (§1)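 Asexual parasites kept on human erythrocytes in RPMI 1640 with 25 mM HEPES, […] hypoxanthine and 10% AlbuMAX II, pH 7.2. Cultures held at 37 °C under 5% O2 and 3−5% CO2 in N2, and sorbitol-synchronized. SYBR Green I fluorescence read at ex 485/em 535 nm. Percent survival vs untreated; IC50 by nonlinear regression.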

Plasmodium falciparum [2] = assay: Antimalarial activity against Plasmodium falciparum Dd2 infected in human erythrocytes after 48 hrs by SYBR Green-1 dye based assay; type: functional, organism-based; conditions: Dd2, 48 h; in short: as §1
SH-SY5Y = assay: Cytotoxicity against human SH-SY5Y cells up to 72 uM after 24 to 48 hrs by MTT assay; type: functional, cell-based
In short: (§2)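 Cells seeded at 10^4 cells cm−2 and left 24 h to adhere. Exposed 24 or 48 h to fresh medium containing compound from DMSO (1 μL per 100 μL) at final 3 and 30 μg mL−1. MTT added at 0.5 mg mL−1, formazan dissolved in DMSO, absorbance read at 550 nm. Triplicate.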

T47D = assay: Cytotoxicity against human T47D cells up to 72 uM after 24 to 48 hrs by MTT assay; type: functional, cell-based; in short: as §2
HT-29 = assay: Cytotoxicity against human HT-29 cells up to 72 uM after 24 to 48 hrs by MTT assay; type: functional, cell-based; in short: as §2
Caco-2 = assay: Cytotoxicity against human Caco2 cells up to 72 uM after 24 to 48 hrs by MTT assay; type: functional, cell-based; in short: as §2
RKO = assay: Cytotoxicity against human RKO cells up to 72 uM after 24 to 48 hrs by MTT assay; type: functional, cell-based; in short: as §2
HepG2 = assay: Cytotoxicity against human HepG2 cells up to 72 uM after 24 to 48 hrs by MTT assay; type: functional, cell-based; in short: as §2
MG-63 = assay: Cytotoxicity against human MG63 cells up to 72 uM after 24 to 48 hrs by MTT assay; type: functional, cell-based; in short: as §2

| IC50 (Plasmodium falciparum [1]) [nM] | IC50 (Plasmodium falciparum [2]) [nM] | Structure (SMILES) | Activity (SH-SY5Y) | Activity (T47D) | Activity (HT-29) | Activity (Caco-2) | Activity (RKO) | Activity (HepG2) | Activity (MG-63) |
| --- | --- | --- | --- | --- | --- | --- | --- | --- | --- |
| 2100 | 2300 | CCCCCCCCCCCCCCCc1cc(OC)cc(OC)c1O |  |  |  |  |  |  |  |
| 1500 | 2300 | CCCCCCCCCCCCCCCc1c(O)c(OC)cc(OC)c1Cl | inactive | inactive | inactive | inactive | inactive | inactive | inactive |

From ChEMBL document CHEMBL4330162, “Structure of Hierridin C, Synthesis of Hierridins B and C, and Evidence for Prevalent Alkylresorcinol Biosynthesis in Picocyanobacteria” (J Nat Prod, 2019)
